≈ marks a conversion by molar mass, not a printed value.
Key:
[1] = Ratio of MIC for inhibition of ATP synthase in bedaquiline-resistant Mycobacterium tuberculosis to MIC for inhibition of ATP synthase in Mycobacterium tuberculosis H37Rv
Summary of the method: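 Ratio of alamar-blue MIC against the bedaquiline-resistant strain to MIC against H37Rv, both measured in the 7-day microplate alamar blue assay.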

[2] = system: Mycobacterium tuberculosis; assay: Inhibition of ATP synthase in multi-drug resistant Mycobacterium tuberculosis clinical isolate 14862 assessed as reduction in bacterial growth incubated for 7 days by microplate alamar blue assay; conditions: time 7.0 day
Summary of the method: (§1)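 Microplate alamar blue assay. Strains grown to late log phase in 7H9 broth with 0.2% glycerol, 0.05% Tween 80 and 10% ADC, then washed, filtered (8 µm) and frozen. Twofold compound dilutions with 2×10^5 CFU per well at 37 °C. On day 7, Tween 80 and alamar blue added; after 16–24 h, fluorescence read at 530/590 nm. MIC is the lowest concentration giving ≥90% fluorescence reduction versus bacterium-only controls.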

[3] = system: Mycobacterium tuberculosis; assay: Inhibition of ATP synthase in multi-drug resistant Mycobacterium tuberculosis clinical isolate 13946 assessed as reduction in bacterial growth incubated for 7 days by microplate alamar blue assay; conditions: time 7.0 day; summary of the method: as §1
[4] = system: Mycobacterium tuberculosis; assay: Inhibition of ATP synthase in bedaquiline-resistant Mycobacterium tuberculosis assessed as reduction in bacterial growth incubated for 7 days by microplate alamar blue assay; conditions: time 7.0 day; summary of the method: as §1

Structure (SMILES) | Ratio [1] | MIC=>90 [2] | MIC=>90 [3] | MIC=>90 [4]
Cc1cc(Nc2c(NCc3ccccn3)c(=O)c2=O)ccc1N1CCSCC1 | 5.7 | 0.207 µg/mL (≈ 0.525 µM) | 0.257 µg/mL (≈ 0.651 µM) | 4.85 µg/mL (≈ 12.3 µM)
NNC(=O)c1ccncc1 | – | > 10 µg/mL | 2.26 µg/mL (≈ 16.5 µM) | 0.052 µg/mL (≈ 0.379 µM)
O=c1c(NCc2ccccn2)c(Nc2ccc3c(c2)CCC3)c1=O | – | 0.94 µg/mL (≈ 2.94 µM) | 0.903 µg/mL (≈ 2.83 µM) | –
O=c1c(NCc2ccccn2)c(-c2ccc(N3CCOCC3)cc2)c1=O | 14.9 | 0.114 µg/mL (≈ 0.326 µM) | 0.107 µg/mL (≈ 0.306 µM) | 3.02 µg/mL (≈ 8.63 µM)
O=c1c(NCc2ccccn2)c(Nc2ccc3c(c2)OCO3)c1=O | 7.5 | 0.499 µg/mL (≈ 1.54 µM) | 0.47 µg/mL (≈ 1.45 µM) | 3.76 µg/mL (≈ 11.6 µM)
O=c1c(NCc2ccccn2)c(Nc2ccc3scnc3c2)c1=O | – | 3.37 µg/mL (≈ 10 µM) | 3.53 µg/mL (≈ 10.5 µM) | –
CO[C@H]1/C=C/O[C@@]2(C)Oc3c(C)c(O)c4c(O)c(c(/C=N/N5CCN(C)CC5)c(O)c4c3C2=O)NC(=O)/C(C)=C\C=C\[C@H](C)[C@H](O)[C@@H](C)[C@@H](O)[C@@H](C)[C@H](OC(C)=O)[C@@H]1C | – | 9.32 µg/mL (≈ 11.3 µM) | > 10 µg/mL | –
COc1nc2ccc(Br)cc2cc1[C@@H](c1ccccc1)[C@@](O)(CCN(C)C)c1cccc2ccccc12 | 62 | – | – | 2.23 µg/mL (≈ 4.02 µM)
O=C1CCCc2cc(Nc3c(NCc4ccccn4)c(=O)c3=O)ccc21 | – | 0.895 µg/mL (≈ 2.58 µM) | 0.488 µg/mL (≈ 1.4 µM) | –

From ChEMBL document CHEMBL4765447, “Design, synthesis and biological evaluation of diamino substituted cyclobut-3-ene-1,2-dione derivatives for the treatment of drug-resistant tuberculosis” (Eur J Med Chem, 2020)
